Experimental data collected from several papers.

SMILES	cell line	assay	system	conditions	endpoint	result
N#Cc1ccc(NC(=S)NN)cc1	CRFK	cell growth or viability, MTS	–	–	CC50	84.6 µg/mL
O=C(CCCN1CCC(O)(c2ccc(Cl)cc2)CC1)c1ccc(Br)cc1	K562	cell growth or viability	–	–	IC50	41.2 µM
CC(C)(C)NC(=O)N[C@H](C(=O)N1C[C@H]2[C@@H]([C@H]1C(=O)NC(CC1CCC1)C(=O)C(N)=O)C2(C)C)C(C)(C)C (stereo partly drawn)	MDCK	cell growth or viability, neutral red	–	48 h	CC50	> 100 µM
Nc1nc(O)c2ncn(COC(CO)CO)c2n1	CRFK	cell growth or viability, MTS	–	–	CC50	> 100 µM
CC(N)C12CC3CC(CC(C3)C1)C2 (stereo not drawn)	MDCK	cell growth or viability, MTT	–	72 h	CC50	62 µM
CC[C@@]1(O)C(=O)OCc2c1cc1n(c2=O)Cc2cc3ccccc3nc2-1	MDCK	–	Caco-2	0.5 µM, 105 min, pH 7.4	Papp A→B	27 ×10⁻⁶ cm/s
CCC(CC)O[C@@H]1C=C(C(=O)O)C[C@H](N)[C@H]1NC(C)=O	MDCK	cell growth or viability, MTT	–	72 h	CC50	> 200 µM
COc1ccc(C=NNC(=S)Nc2ccc(C#N)cc2)cc1	CRFK	cell growth or viability, MTS	–	–	CC50	> 100 µg/mL
CC(C)[C@H](N)C(=O)N1CCC[C@H]1B(O)O	K562	cell growth or viability, ATP luminescence	–	60 µM, 5 days	viability	98%
